According to ChEMBL document CHEMBL1139452, “Synthesis and structure-activity relationships of 5,6,7,8-tetrahydro-4H-thieno[3,2-b]azepine derivatives: novel arginine vasopressin antagonists” (J Med Chem, 2004):

Experiments:
Vasopressin V2 receptor [1] = biological target: Vasopressin V2 receptor (Rattus norvegicus, UniProt Q00788); test: Inhibitory activity against arginine vasopressin V2 receptor using [3H]AVP as radioligand in rat […] medulla; format: tissue-based
Procedure, shortened: (§1)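 Competition binding on plasma membrane preparations, with [3H]AVP (80 Ci/mmol, 1–2 nM) and graded test compound, in 100 mM Tris-HCl pH 7.5, 5 mM MgCl2, 1 mM EDTA, 0.1% BSA, ≤1% final DMSO. Incubated 20 min at 37 °C, stopped with ice-cold Tris pH 8.0, filtered on GF/B. Nonspecific binding: 1 μM AVP. IC50 by regression of displacement curves; n = 3, mean ± SEM.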

Rattus norvegicus [2] = test: Antagonistic effect against AVP-induced hypertension in rats after intravenous administration; format: functional; conditions: read-out: ID50 (the source's name)
Procedure, shortened: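 Male Sprague Dawley rats (250–350 g) under urethane anaesthesia (1.3 g/kg ip), with femoral artery and vein catheters, held at 37 °C. Compound or vehicle given iv (1 mL/kg) 2 min before AVP 30 mU/kg iv. ID50 is the dose inhibiting the maximal pressor response by 50%; n = 3, mean ± SEM.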

Vasopressin V1 receptor [3] = biological target: Vasopressin V1 receptor (Homo sapiens, UniProt P37288+P47901); test: Inhibitory activity against arginine vasopressin V1 receptor using [3H]AVP as radioligand in human platelet; procedure, shortened: as §1
Vasopressin V2 receptor [4] = biological target: Vasopressin V2 receptor (Homo sapiens, UniProt P30518); test: Inhibitory activity against human recombinant arginine vasopressin V2 receptor using [3H]AVP as radioligand in CHO cells; format: cell-based; procedure, shortened: as §1
Rattus norvegicus [5] = test: Diuretic effect was determined after peroral administration at a dose of 10 mg/kg in rats; format: functional, Urine; conditions: route oral
Procedure, shortened: (§2)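 Male Sprague Dawley rats (250–350 g) fasted 16–20 h, some also without water for 16–20 h. Compound or vehicle given orally. Spontaneously voided urine collected over 4 h in metabolic cages and reported as mL/4 h; n = 3, mean ± SEM.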

Vasopressin V1 receptor [6] = biological target: Vasopressin V1 receptor (Rattus norvegicus, UniProt P48974+P30560); test: Inhibitory activity against arginine vasopressin V1 receptor using [3H]AVP as radioligand in rat liver; procedure, shortened: as §1
Rattus norvegicus [7] = test: Diuretic effect was determined after peroral administration at a dose of 30 mg/kg in rats; format: functional, Urine; conditions: route oral; procedure, shortened: as §2

Chain of Vasopressin V2 receptor (Homo sapiens, UniProt P30518) (P30518 whole entry): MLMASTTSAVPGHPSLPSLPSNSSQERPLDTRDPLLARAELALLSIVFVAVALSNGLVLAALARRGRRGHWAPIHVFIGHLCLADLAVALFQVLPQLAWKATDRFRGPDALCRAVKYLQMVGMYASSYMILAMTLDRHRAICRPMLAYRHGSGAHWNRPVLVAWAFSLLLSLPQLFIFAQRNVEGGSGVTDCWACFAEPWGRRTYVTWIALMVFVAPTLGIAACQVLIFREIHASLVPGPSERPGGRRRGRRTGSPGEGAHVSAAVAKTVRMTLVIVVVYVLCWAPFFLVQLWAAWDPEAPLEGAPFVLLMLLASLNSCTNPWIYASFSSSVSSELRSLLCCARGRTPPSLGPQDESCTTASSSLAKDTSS
Chain of Vasopressin V2 receptor (Rattus norvegicus, UniProt Q00788) (Q00788 whole entry): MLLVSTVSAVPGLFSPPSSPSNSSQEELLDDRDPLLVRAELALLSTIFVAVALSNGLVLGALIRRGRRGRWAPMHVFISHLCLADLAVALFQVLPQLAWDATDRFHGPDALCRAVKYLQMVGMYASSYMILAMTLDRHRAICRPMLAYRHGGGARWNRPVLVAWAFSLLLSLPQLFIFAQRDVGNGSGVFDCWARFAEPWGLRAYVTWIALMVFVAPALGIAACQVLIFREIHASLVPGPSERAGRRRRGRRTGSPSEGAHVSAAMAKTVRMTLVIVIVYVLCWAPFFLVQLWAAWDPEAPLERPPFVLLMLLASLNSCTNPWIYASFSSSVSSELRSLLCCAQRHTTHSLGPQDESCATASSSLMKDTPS

SMILES | IC50 (Vasopressin V2 receptor [1]) | ED50 (Rattus norvegicus [2]) | IC50 (Vasopressin V1 receptor [3]) | IC50 (Vasopressin V2 receptor [4]) | Urine volume (Rattus norvegicus [5]) | IC50 (Vasopressin V1 receptor [6]) | Urine volume (Rattus norvegicus [7])
O=C(Nc1ccc(C(=O)N2CCCN(Cc3cccnc3)c3sccc32)cc1)c1ccccc1-c1ccccc1 | 30 nM | 0.14 mg/kg | 700 nM | 60 nM | 1.2 ml 4hr-1 | 500 nM | 
COc1cc(C(=O)N2CCCC(N(C)C)c3sccc32)ccc1NC(=O)c1ccccc1-c1ccccc1 (stereo not given) | 10 nM | > 0.3 mg/kg | 3000 nM | 20 nM | 9.3 ml 4hr-1 | 2000 nM | 12 ml 4hr-1
O=C(Nc1ccc(C(=O)N2CCCN(CCN3CCCC3)c3sccc32)cc1)c1ccccc1-c1ccccc1 | 10 nM | > 0.3 mg/kg | 800 nM | 200 nM | 6.3 ml 4hr-1 | 200 nM | 
CN(C)CCN(C)CCCCOc1cc(C(=O)N2CCCCc3sccc32)ccc1NC(=O)c1ccccc1-c1ccccc1 | 8 nM | 0.02 mg/kg | 5 nM | 80 nM | 10.2 ml 4hr-1 | 20 nM | 
CN1CCN(CCN2CCCN(C(=O)c3ccc(NC(=O)c4ccccc4-c4ccccc4)cc3)c3ccsc32)CC1 | 10 nM | > 0.3 mg/kg | 1000 nM | 50 nM | 7.4 ml 4hr-1 | 200 nM | 
CN(C)C1CCN(C(=O)COc2cc(C(=O)N3CCCCc4sccc43)ccc2NC(=O)c2ccccc2-c2ccccc2)CC1 | 4 nM | 0.02 mg/kg | 50 nM | 8 nM | 15 ml 4hr-1 | 20 nM | 
O=C(Nc1ccc(C(=O)N2CCCN(Cc3ccccc3)c3sccc32)cc1)c1ccccc1-c1ccccc1 | 70 nM | > 0.3 mg/kg | 400 nM | 80 nM |  | 500 nM | 
CN1CCCN(CC(=O)N2CCCN(C(=O)c3ccc(NC(=O)c4ccccc4-c4ccccc4)cc3)c3ccsc32)CC1 | 100 nM |  | > 10000 nM | > 10000 nM |  | > 10000 nM | 
CCN(CC)C1CCN(C(=O)CCCOc2cc(C(=O)N3CCCCc4sccc43)ccc2NC(=O)c2ccccc2-c2ccccc2)CC1 | 6 nM | 0.01 mg/kg | 4 nM | 9 nM | 18 ml 4hr-1 | 4 nM | 
O=C(Nc1ccc(C(=O)N2CCCCc3sccc32)cc1OCCCC(=O)N1CCC(N2CCCCC2)CC1)c1ccccc1-c1ccccc1 | 20 nM | 0.03 mg/kg | 10 nM | 30 nM | 8 ml 4hr-1 | 20 nM | 
CN1CCN(CCCCOc2cc(C(=O)N3CCCCc4sccc43)ccc2NC(=O)c2ccccc2-c2ccccc2)CC1 | 7 nM | < 0.01 mg/kg | 5 nM | 1 nM | 16.9 ml 4hr-1 | 3 nM | 
CN1CCCN(C(=O)CCCOc2cc(C(=O)N3CCCCc4sccc43)ccc2NC(=O)c2ccccc2-c2ccccc2)CC1 | 3 nM | 0.008 mg/kg | 50 nM | 10 nM | 19.1 ml 4hr-1 | 20 nM | 
O=C(Nc1ccc(C(=O)N2CCCCc3sccc32)cc1O)c1ccccc1-c1ccccc1 | < 10 nM | 0.04 mg/kg | 60 nM | < 10 nM | 2.3 ml 4hr-1 | 200 nM | 
CN1CCCN(CCCOc2cc(C(=O)N3CCCCc4sccc43)ccc2NC(=O)c2ccccc2-c2ccccc2)CC1 | < 1 nM | 0.03 mg/kg | < 1 nM | 2 nM | 18.3 ml 4hr-1 | 2 nM | 
CN1CCN(C(=O)CCCOc2cc(C(=O)N3CCCCc4sccc43)ccc2NC(=O)c2ccccc2-c2ccccc2)CC1 | 1 nM | 0.03 mg/kg | 10 nM | 6 nM | 17.6 ml 4hr-1 | 20 nM | 
CN(C)C1CCN(C(=O)CCCOc2cc(C(=O)N3CCCCc4sccc43)ccc2NC(=O)c2ccccc2-c2ccccc2)CC1 | 3 nM | 0.005 mg/kg | 3 nM | 20 nM | 22 ml 4hr-1 | 6 nM | 
CN(C)CCN1CCCN(C(=O)c2ccc(NC(=O)c3ccccc3-c3ccccc3)cc2)c2ccsc21 | 20 nM | 0.31 mg/kg | 400 nM | 80 nM | 6.7 ml 4hr-1 | 300 nM | 
